Compound activity deposited in PubChem BioAssay by several laboratories.
Rows were chosen to be rich in hits. Some 2.5% of all compounds tested hit in one or more screens of this group.
TRPC6 inh: mouse TRPC6 channel inhibitors, primary screen, cell-based, HEK293, membrane potential dye; ACh-evoked depolarization; stronger effect = lower value; B-score at 10 µM; hit rate 1.1% among 310,000;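 active means B-score under library mean minus 3 SD, initial fluorescence not abnormally high, positive integrated signal ratio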;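 further: B-score derived from integrated fluorescence ratio over the kinetic read; more negative B-score means stronger inhibition of depolarization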
TRPC4 agonist: activators of mouse TRPC4 channel, primary screen, Fluo4 calcium, HEK293 TRPC4beta/mu-opioid cells; Fluo4 calcium fluorescence; stronger effect = higher value; B-score at 10 µM; hit rate 0.49% among 310,000; AID 2237, 2010;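 active means B-score above 5 SD of library B-scores, and initial fluorescence ratio not above library mean plus 5 SD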;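 further: positive B-score marks a calcium rise read as TRPC4 activation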
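Material: TRPC4beta and mu-opioid receptor HEK293 stable cells | Incubation: 45 min room-temperature Fluo4 loading, 110 s read | Detection: Kinetic Fluo4 calcium fluorescence | Measure: Integrated baseline-normalised fluorescence ratio, converted to per-well B score | Benchmarks: Low control buffer alone, high control maximal DAMGO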
TRPC6 act: mouse TRPC6 channel activators, primary screen, cell-based, HEK293, membrane potential dye; Short transient receptor potential channel 6 (Mus musculus), Q61143; HEK293-TRPC6 membrane potential dye fluorescence; stronger effect = higher value; B-score at 10 µM; hit rate 0.13% among 310,000;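 active means B-score of the integrated fluorescence ratio above library mean plus 3 SD, and starting fluorescence ratio within library mean plus 5 SD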;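 further: higher score means more depolarization so channel activation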
TRPC4 block: inhibitors of mouse TRPC4 channel, primary screen, Fluo4 calcium, HEK293 TRPC4beta/mu-opioid cells | AID 2247, 2010 | B-score at 10 µM | hit rate 0.39% among 300,000 | DAMGO-evoked Fluo4 calcium flux; stronger effect = lower value | Short transient receptor potential channel 4 (Mus musculus), Q9QUQ5;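 active means B-score over 3 SD under the library average, no early fluorescence shift, positive overall ratio signal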
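Material: HEK293 cells with stable TRPC4beta plus mu-opioid receptor expression; probe or stimulus: DAMGO in two steps, submaximal then maximal; technique: Fluo4 calcium fluorescence by kinetic imaging, 5 s 1 Hz baseline; measure: integrated fluorescence ratio relative to baseline, converted to per-well B score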
TRPC4 PAM: positive allosteric modulators of TRPC4, primary screen, cell-based, mouse TRPC4beta, HEK293 mu-opioid, Fluo-4 calcium | B-score at 10 µM | hit rate 0.42% among 310,000 | DAMGO EC20, Fluo-4 Ca2+ flux; stronger effect = higher value;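 active means B-score of calcium response area above 5 SD of library B-scores, with initial fluorescence ratio within 5 SD of library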;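 further: B-score of integrated fluorescence ratio over time as area under calcium response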
Pemphigus Ab inh: inhibitors of pemphigus antibody binding to DSG3, primary screen, biochemical, bead-based, flow cytometry, scFv-GFP; Desmoglein-3 (Homo sapiens), P32926; DSG3-coupled beads, scFv-anti-DSG3-GFP binding; stronger effect = lower value; binding (percent of control), % at 10 µM; hit rate 0.48% among 310,000; AID 588358, 2011;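 active means binding more than 3 SD below its plate's average and above zero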
Target sequence (P32926 whole entry, looked up): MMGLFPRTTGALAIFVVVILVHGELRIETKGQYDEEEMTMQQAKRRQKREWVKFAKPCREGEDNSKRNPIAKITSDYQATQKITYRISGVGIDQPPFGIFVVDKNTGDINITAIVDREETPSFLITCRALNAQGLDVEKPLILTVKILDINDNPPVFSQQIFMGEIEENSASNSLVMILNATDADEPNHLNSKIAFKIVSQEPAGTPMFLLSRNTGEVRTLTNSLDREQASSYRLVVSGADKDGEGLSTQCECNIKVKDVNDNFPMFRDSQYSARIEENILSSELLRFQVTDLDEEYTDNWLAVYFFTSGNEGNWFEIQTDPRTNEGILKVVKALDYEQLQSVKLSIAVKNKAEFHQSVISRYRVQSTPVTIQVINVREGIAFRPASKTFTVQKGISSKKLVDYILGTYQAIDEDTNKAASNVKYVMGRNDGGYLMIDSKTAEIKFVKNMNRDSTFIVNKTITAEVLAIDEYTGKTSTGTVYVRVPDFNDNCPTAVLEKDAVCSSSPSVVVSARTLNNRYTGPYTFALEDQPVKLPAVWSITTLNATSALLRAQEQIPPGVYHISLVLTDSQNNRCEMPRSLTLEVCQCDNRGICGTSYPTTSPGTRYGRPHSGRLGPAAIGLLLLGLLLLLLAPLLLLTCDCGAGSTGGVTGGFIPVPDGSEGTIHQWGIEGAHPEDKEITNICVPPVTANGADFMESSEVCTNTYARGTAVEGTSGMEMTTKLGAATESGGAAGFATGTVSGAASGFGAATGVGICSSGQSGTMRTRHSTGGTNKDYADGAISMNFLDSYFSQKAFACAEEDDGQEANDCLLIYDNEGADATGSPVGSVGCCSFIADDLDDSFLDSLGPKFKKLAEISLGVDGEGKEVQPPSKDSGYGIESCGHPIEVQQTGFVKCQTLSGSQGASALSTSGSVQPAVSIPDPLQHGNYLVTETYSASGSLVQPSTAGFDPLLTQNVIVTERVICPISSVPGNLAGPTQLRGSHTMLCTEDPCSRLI
TRPC4 sel inh 2: mouse TRPC4 off-target activity of TRPC6 inhibitors, second screen; shares compounds with TRPC6 inh; HEK293 TRPC4/MOR, membrane potential dye fluorescence; channel activated by saturating DAMGO dose; inhibition, % at 10 µM; hit rate 42% among 920;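 active means compounds whose fluorescence signal differed from control wells by over 3 SD, either direction, in both duplicate plates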
TRPC4 spec: mouse TRPC4 modulation by TRPC6 hits, confirmation, selectivity assay for TRPC6 inhibitor project, cell-based, HEK293 TRPC4/mu-opioid, membrane potential dye. shares compounds with TRPC6 inh. membrane potential fluorescence. activity change, negative = inhibition, % at 10 µM. hit rate 61% among 920. AID 2777, 2010;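 active means rise or fall in signal beyond 3 SD of buffer-only wells in both replicate plates, either sign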;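 further: integrated kinetic ratio of fluorescence range over baseline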
HEK293 MPD ctr 2-1: nonspecific membrane potential effects, parental HEK293, confirmation, counter-screen for TRPC6 inhibitor project, cell-based, second counter screen | parental HEK293 membrane potential dye fluorescence; maximal acetylcholine challenge after compound addition | shares compounds with TRPC6 inh | hit rate 31% among 920 | signal change vs control, % at 10 µM | AID 2779, 2010;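 active means membrane potential signal moving either way by over 3 SD of the maximum-effect control, in both duplicate plates, meaning non-specific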
HEK293 MPD ctr-1: membrane potential modulation in parental HEK293, confirmation, counter-screen for TRPC6 inhibitor project, cell-based | parental HEK293 membrane potential dye fluorescence | shares compounds with TRPC6 inh | AID 2780, 2010 | hit rate 60% among 920 | membrane potential signal change, % at 10 µM;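 active means membrane potential signal shifting up or down by more than 3 SD of buffer-only wells, on both duplicate plates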
HEK293 MPD ctr-2: parental HEK293 membrane potential modulation, confirmation, counter-screen for TRPC6 modulator project, cell-based | membrane potential signal change, % at 10 µM | hit rate 51% among 2,400 | shares compounds with TRPC6 inh | AID 488924, 2010 | membrane potential dye fluorescence;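 active means membrane potential signal moves up or down beyond 5 SD from buffer-only wells, on both duplicate plates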
HEK293 MPD ctr 2-2: second check of TRPC6 modulator effects in parental HEK293 cells; shares compounds with TRPC6 inh; membrane potential dye fluorescence; after compound, maximal acetylcholine stimulation; inhibition, % at 10 µM; hit rate 14% among 2,400; AID 488926;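 active means membrane potential signal drops by more than 5 SD from the mean control signal, in both duplicate plates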;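 further: plate controls were acetylcholine ECmax control wells for no effect and buffer only wells for full effect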
TRPC4/MOR mod: TRPC4 modulation by TRPC6 hit compounds, confirmation, selectivity assay for TRPC6 modulator project, cell-based, HEK293 TRPC4/mu-opioid, membrane potential dye, mouse | shares compounds with TRPC6 inh | membrane potential fluorescence | percent change from control (negative = decrease, positive = increase), % at 10 µM | hit rate 69% among 2,400;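 active means membrane potential signal moved up or down beyond 5 SD of buffer control wells, in both duplicate plates, actives on both sides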;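 further: plate controls were assay buffer wells for no effect and DAMGO maximal-effect wells for full effect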
TRPC4/MOR inh 2: mouse TRPC4 off-target activity of TRPC6 modulators, second screen; AID 488928; HEK293 TRPC4/mu-opioid, membrane potential dye fluorescence; stimulated with maximal-effect DAMGO; shares compounds with TRPC6 inh; hit rate 55% among 2,400; inhibition, % at 10 µM;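 active means drop in membrane potential signal beyond 5 SD of the control wells in both duplicate plates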;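 further: TRPC4 counter screen for TRPC6 hits run under conditions tuned for TRPC6 not TRPC4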
TRPC6 block conf: mouse TRPC6 channel inhibitors, confirmation, HEK293 cells, membrane potential dye, duplicate; shares compounds with TRPC6 inh; ACh-evoked depolarization; inhibition, % at 10 µM; hit rate 43% among 3,300;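 active means fluorescence ratio falls more than 5 SD below the full-stimulation control mean, in both duplicate runs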;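 further: integrated fluorescence ratio of peak minus minimum over baseline after agonist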
TRPC6 act conf: mouse TRPC6 channel activators, confirmation, HEK293 cells, membrane potential dye, duplicate | HEK293-TRPC6 membrane potential dye fluorescence, FDSS | shares compounds with TRPC6 inh | hit rate 11% among 2,800 | activation, % at 10 µM;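 active means ratio signal rise beyond 5 SD above unstimulated control wells' mean, seen in both duplicate runs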;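 further: plate controls were buffer EC0 wells for no effect and acetylcholine ECmax response for full effect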
An asterisk follows results filed as active; i = inactive; . = no result given.

SMILES	TRPC6 inh	TRPC4 agonist	TRPC6 act	TRPC4 block	TRPC4 PAM	Pemphigus Ab inh	HEK293 MPD ctr-2	HEK293 MPD ctr 2-2	TRPC4/MOR mod	TRPC4/MOR inh 2	TRPC6 block conf	TRPC6 act conf	others
CN(C)c1cc(NC(=O)CNC(C)(C)CC(C)(C)C)c2ccccc2n1	i	i	i	i	i	103	.	.	.	.	.	.
Cc1cc(C)n(-c2nc(NCc3cccnc3)c3c4c(sc3n2)COC(C)(C)C4)n1	-7.4*	i	i	i	i	112	.	.	.	.	i	i	TRPC4 sel inh 2=i;TRPC4 spec=i;HEK293 MPD ctr 2-1=i;HEK293 MPD ctr-1=i
CCOC(=O)c1cnc2ccc(Br)cc2c1NCC(C)O (configuration not stated)	.	.	.	.	.	108	.	.	.	.	.	.
CC(C)Cn1c(=O)c(C(=O)Nc2ccncc2)c(O)c2ccccc21	-12*	i	i	i	i	106	.	.	.	.	84%*	i	TRPC4 sel inh 2=i;TRPC4 spec=-15%*;HEK293 MPD ctr 2-1=-84%*;HEK293 MPD ctr-1=i
CCCNCC(O)Cn1c2ccccc2n2c(=O)cc(C)c(C#N)c12 (configuration not stated)	i	i	i	i	i	106	.	.	.	.	.	.
Cc1c(C)n(Cc2ccccc2)c2ncnc(NCCN(C)C)c12	-7.1*	i	i	i	i	105	.	.	.	.	i	i	TRPC4 sel inh 2=i;TRPC4 spec=-17%*;HEK293 MPD ctr 2-1=i;HEK293 MPD ctr-1=-277%*
CCOc1ccc(Cl)cc1/C=N/O	-8.7*	i	13*	-6*	i	104	104%*	i	21%*	41%*	78%*	115%*
